Arrestin-AP2 inh: inhibitors of human beta-arrestin and AP2 interaction. FITC-arrestin peptide / GST-AP2 beads, flow cytometry; AP2 beta2 appendage carries R879A mutation. inhibition, % at 10 µM. AID 504490. 340,000 tested, 0.31% active;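 active = inhibition above a set limit, near 3 SD of compounds lacking own fluorescence, cut at about 54% in these data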
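Material – GST-tagged AP2 beta2-adaptin appendage (R879A) on 4 µm glutathione beads · Probe or stimulus – fluorescein-tagged arrestin peptide at 50 nM final · Timing – 12 min plus 1 h, RT · Detection – bead flow cytometry, FITC channel · Read-out basis – inhibition as reduced fluorescein signal on beads, percent · Medium – PBS plus Tween 20 (0.05%) and BSA (0.1%)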
N-glyco inh: blocks N-linked glycosylation in D54 reporter cells. D54 ERlucT glycosylation luciferase reporter, 24 h; percent of 100 nM tunicamycin response. reporter increase, % at 12.5 µM. 360,000 tested, 0.23% active;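 active = mean luciferase reporter signal, scaled so untreated is 0 and the glycosylation-blocking control 100, at or above a set limit in every replicate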;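 note: luciferase carries N-glycosylation sites so blocking glycosylation raises the light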
HIV Env fusion: HIV envelope-mediated fusion inhibition. inhibition, % at 12.3 µM. 360,000 tested, 1.1% active. AID 651610. HeLa-JRFL Env/CEM21 cell fusion, luciferase;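 active = mean replicate inhibition score of at least 50 and every replicate individually at or above 50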
PAX8 inh HTS: inhibitors of PAX8 transcriptional activity in RMG-I cells. RMG-I TPO-luciferase reporter, SteadyGlo, 24 h. inhibition, % at 12.6 µM. 360,000 tested, 1.2% active;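 active = mean replicate inhibition at least 60% with every replicate also reaching 60%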;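 note: luciferase light reporting Pax8 driven TPO promoter activity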
PfHsp90 yeast 2: growth inhibition of yeast expressing Plasmodium Hsp90 | S. cerevisiae expressing PfHsp90, BacTiter-Glo ATP, 48 h; yeast lacking PDR1 and PDR3 efflux regulators | inhibition, % at 9.4 µM | 310,000 tested, 0.32% active | AID 504621;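 active = every replicate shows inhibition above about 80%, whatever the replicate mean, limit read from the data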
Rtt109 HAT inh: blocks Candida albicans Rtt109/Vps75 acetyltransferase activity | AID 540336 | 330,000 tested, 0.16% active | inhibition, % at 34.9 µM | purified Rtt109/Vps75, ThioGlo CoA-SH fluorescence, 4 h;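 active = inhibition of at least 50% in every replicate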
Target sequence (Q5AAJ8 whole entry, looked up): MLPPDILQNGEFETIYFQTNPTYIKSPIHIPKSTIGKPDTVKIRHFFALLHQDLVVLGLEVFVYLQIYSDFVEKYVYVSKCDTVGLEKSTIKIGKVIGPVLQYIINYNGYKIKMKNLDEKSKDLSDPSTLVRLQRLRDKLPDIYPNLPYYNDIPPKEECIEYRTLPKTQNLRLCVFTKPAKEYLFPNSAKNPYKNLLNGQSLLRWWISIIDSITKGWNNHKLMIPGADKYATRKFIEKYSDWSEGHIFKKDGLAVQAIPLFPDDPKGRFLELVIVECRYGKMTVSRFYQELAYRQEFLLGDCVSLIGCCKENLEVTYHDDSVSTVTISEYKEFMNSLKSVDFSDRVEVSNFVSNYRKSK
Large screens that a line does not name were inactive; ! = not active in a repeat; [ ] = dose if it differs, or a comment. Only some compounds are listed: those with a hit (about 2.3% of all), similar ones and a draw of the others.

O=C(c1ccccc1)C1OC1C(=O)c1ccccc1 (centres undefined)	PAX8 inh HTS 72.0
C[C@H]1CN([C@@H](C)CO)C(=O)c2cc(C#CCN(C)C)cnc2O[C@@H]1CN(C)C(=O)Nc1cccc(F)c1	none (no result: Arrestin-AP2 inh, N-glyco inh, PAX8 inh HTS, PfHsp90 yeast 2, Rtt109 HAT inh)
CCN(CC(=O)Nc1ccc(OC)cc1)C(=O)c1cc(S(=O)(=O)N2CCOCC2)ccc1N1CCCC1	PAX8 inh HTS 69
CCCCNC(=O)N(O)C1N(/N=C/c2ccccc2F)C(=S)SC1(C)C (centres undefined)	HIV Env fusion 81
COc1ccc(-c2csc3ncnc(N4CCN(S(=O)(=O)c5ccc(C)cc5)CC4)c23)cc1	HIV Env fusion 63
O=C(Cc1ccncc1)Nc1ccc2c(c1)[C@H]1C[C@@H](CC(=O)N3CCOCC3)O[C@@H](CO)[C@H]1O2	none (no result: Arrestin-AP2 inh, N-glyco inh, PfHsp90 yeast 2, Rtt109 HAT inh)
CS(=O)(=O)Nc1ccc2c(c1)[C@@H]1C[C@@H](CC(=O)NCC(F)(F)F)O[C@H](CO)[C@@H]1O2	none (no result: Arrestin-AP2 inh, N-glyco inh, PfHsp90 yeast 2, Rtt109 HAT inh)
CCCCN(C(=O)c1cc(S(=O)(=O)N2CCOCC2)ccc1N1CCOCC1)c1ccccc1	none (no result: Arrestin-AP2 inh, PfHsp90 yeast 2, Rtt109 HAT inh)
C[C@H](CO)N1C[C@H](C)[C@H](CN(C)S(=O)(=O)c2ccc(F)cc2)Oc2ccc(NS(=O)(=O)c3ccc(F)cc3)cc2C1=O	none (no result: Arrestin-AP2 inh, N-glyco inh, PfHsp90 yeast 2, Rtt109 HAT inh)
CN1CCN(C(=O)C[C@H]2CC[C@H]3[C@@H](COC[C@H](O)CN3Cc3cccc(Cl)c3)O2)CC1	none (no result: Arrestin-AP2 inh, N-glyco inh, HIV Env fusion, PfHsp90 yeast 2, Rtt109 HAT inh)
COc1ccc(C2=Nn3c(nnc3-c3ccncc3)SC2)cc1	HIV Env fusion 96 (no result: PAX8 inh HTS, PfHsp90 yeast 2)
CC1=C(C(=O)N2CCC=CC2=O)Cc2ccccc21	PAX8 inh HTS 95 (no result: Arrestin-AP2 inh, N-glyco inh, PfHsp90 yeast 2, Rtt109 HAT inh)
FC(F)(F)c1nc(N2CCCC2)ncc1-c1nnnn1-c1ccc(Cl)cc1	HIV Env fusion 58 (no result: PAX8 inh HTS)
O=C(C[C@H]1CC[C@H]2[C@@H](COC[C@@H](O)CN2C(=O)Nc2cc(Cl)cc(Cl)c2)O1)NCC1CCCCC1	none (no result: Arrestin-AP2 inh, N-glyco inh, HIV Env fusion, PfHsp90 yeast 2, Rtt109 HAT inh)
Cc1ccc(CNC(=O)c2ccc3c(=O)c(O)c(-c4ccc(C)cc4)[nH]c3c2)cc1	HIV Env fusion 56.6, PAX8 inh HTS 70.0
CCN(CC)S(=O)(=O)c1ccc(N2CCOCC2)c(NC(=O)c2ccco2)c1	HIV Env fusion 58
COc1cccc(-c2noc(C3CCCN(S(=O)(=O)c4cccc(Cl)c4C)C3)n2)c1 (centres undefined)	HIV Env fusion 112 (no result: PAX8 inh HTS)
CC(C)(C)CC(C)(C)N=C1Nc2cc(Cl)c(Cl)cc2NC12C[C@H]1CCC(=O)N3CC[C@@H](C2)[C@@H]13 (some centres undefined)	HIV Env fusion 58.3
COc1cccc(NC(=O)N(C)C[C@H]2OCc3ccccc3-c3c(n(C)c4ccccc34)C(=O)N([C@@H](C)CO)C[C@@H]2C)c1	HIV Env fusion 55[16.7 µM] (no result: Arrestin-AP2 inh, N-glyco inh, PfHsp90 yeast 2, Rtt109 HAT inh)
Cc1cc(NC(=O)COc2ccc(C)c(C)c2)no1	none
C[C@@H]1CCCCO[C@@H](CN(C)C(=O)C2CCCCC2)[C@H](C)CN([C@@H](C)CO)C(=O)c2cc(NS(=O)(=O)c3cn(C)cn3)ccc2O1	none (no result: Arrestin-AP2 inh, N-glyco inh, PfHsp90 yeast 2, Rtt109 HAT inh)
COCCN(C(=O)COC(=O)/C=C/c1ccc2ccccc2n1)c1c(N)n(Cc2ccccc2)c(=O)[nH]c1=O	PAX8 inh HTS 64
C[C@H](CO)N1C[C@H](C)[C@@H](CN(C)CC2CC2)OCCCC[C@H](C)Oc2ccc(NS(=O)(=O)c3ccccc3)cc2C1=O	none (no result: Arrestin-AP2 inh, N-glyco inh, PfHsp90 yeast 2, Rtt109 HAT inh)
C[C@@H]1CN([C@@H](C)CO)C(=O)Cc2cc(NC(=O)Nc3ccc4c(c3)OCO4)ccc2O[C@@H]1CN(C)S(=O)(=O)c1cccs1	none (no result: Arrestin-AP2 inh, N-glyco inh, PfHsp90 yeast 2, Rtt109 HAT inh)
COc1ccc(OC)c(C2=Nn3c(nnc3-c3ccco3)SC2)c1	none (no result: PAX8 inh HTS)
O=C(c1ccc2c(c1)OCCO2)N1CCN(c2ccc(C(F)(F)F)cn2)CC1	none (no result: Arrestin-AP2 inh, PfHsp90 yeast 2, Rtt109 HAT inh)
CCOC1=C2[C@H](c3ccccc3Cl)N(S(=O)(=O)c3ccc(C)cc3)C[C@H]2C(C#N)(C#N)C(C#N)(C#N)C1	none (no result: Arrestin-AP2 inh, PfHsp90 yeast 2, Rtt109 HAT inh)
COc1ccccc1OC(C)C(=O)Nc1nc(-c2ccc(S(=O)(=O)N3CCOCC3)cc2)cs1 (centres undefined)	HIV Env fusion 60 (no result: PAX8 inh HTS)

Assay outcomes deposited in PubChem BioAssay by several laboratories.
